Activity calls are given as the source filed them. The rule behind the calls is not given here.
Legend:
[1] = biological target: T1, Peroxisome proliferator-activated receptor gamma (Mus musculus) (UniProt P37238); test: Agonist activity at GAL4-tagged mouse PPARgamma LBD expressed in monkey CV1 cells assessed as receptor transactivation incubated for 24 hrs by luciferase reporter gene assay relative to telmisartan; assay type: cell-based
T1 sequence (whole entry): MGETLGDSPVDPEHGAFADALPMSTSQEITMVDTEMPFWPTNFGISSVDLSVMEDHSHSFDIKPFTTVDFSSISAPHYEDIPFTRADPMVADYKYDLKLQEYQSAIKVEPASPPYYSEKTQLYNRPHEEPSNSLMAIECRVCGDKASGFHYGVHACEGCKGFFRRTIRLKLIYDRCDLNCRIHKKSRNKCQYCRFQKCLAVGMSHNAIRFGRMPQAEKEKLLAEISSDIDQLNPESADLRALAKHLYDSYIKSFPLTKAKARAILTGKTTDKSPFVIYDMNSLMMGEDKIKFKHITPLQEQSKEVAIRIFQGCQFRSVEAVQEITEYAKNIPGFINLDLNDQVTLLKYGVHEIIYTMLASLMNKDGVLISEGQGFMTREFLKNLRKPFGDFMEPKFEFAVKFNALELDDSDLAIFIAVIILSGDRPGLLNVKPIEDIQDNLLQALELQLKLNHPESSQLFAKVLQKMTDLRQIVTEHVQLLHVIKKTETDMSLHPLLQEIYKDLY

Mus musculus [2] = test: Antidiabetic activity in db/db mouse assessed as reduction in random blood glucose level at 30 mg/kg, po administered daily once for 2 weeks; assay type: functional, organism-based
Mus musculus [3] = test: Antidiabetic activity in db/db mouse assessed as reduction in body weight gain at 30 mg/kg, po administered daily once for 2 weeks; assay type: functional, organism-based
Mus musculus [4] = test: Antidiabetic activity in db/db mouse assessed as reduction in blood glucose level at 30 mg/kg, po administered daily once for 2 weeks and measured on day 14 by OGTT method; assay type: functional, organism-based
[5] = Toxicity in db/db mouse assessed as reduction in food intake at 30 mg/kg, po administered daily once and measured on day 7; assay type: organism-based; details: in vivo
[6] = biological target: T2, Peroxisome proliferator-activated receptor gamma (Homo sapiens, UniProt P37231); test: Agonist activity at PPARgamma (unknown origin) assessed as receptor transactivation after 24 hrs by TK-PPRE-Luc expressing cells based luciferase reporter gene assay
T2 sequence (P37231 whole entry): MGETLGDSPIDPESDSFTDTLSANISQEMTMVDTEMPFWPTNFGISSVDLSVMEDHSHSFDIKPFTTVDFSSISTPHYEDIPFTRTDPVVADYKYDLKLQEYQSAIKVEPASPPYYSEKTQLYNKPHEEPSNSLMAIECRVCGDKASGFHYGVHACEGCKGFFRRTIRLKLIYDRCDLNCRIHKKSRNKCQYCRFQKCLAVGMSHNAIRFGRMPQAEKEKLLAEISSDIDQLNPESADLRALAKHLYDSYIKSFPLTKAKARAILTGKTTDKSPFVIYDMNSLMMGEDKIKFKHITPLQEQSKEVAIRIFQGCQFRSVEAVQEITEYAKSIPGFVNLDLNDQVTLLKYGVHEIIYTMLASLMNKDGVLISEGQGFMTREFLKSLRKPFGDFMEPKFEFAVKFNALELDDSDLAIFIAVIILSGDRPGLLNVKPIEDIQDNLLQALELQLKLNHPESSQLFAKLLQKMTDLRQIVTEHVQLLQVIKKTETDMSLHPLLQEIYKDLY
In short: (§1)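 Luciferase reporter gene assay in cells transfected with PPRE and luciferase genes; luciferase induction measured over a range of concentrations to derive EC50 and Amax; Amax expressed as a percentage relative to pioglitazone.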

[7] = biological target: T3, Peroxisome proliferator-activated receptor gamma (Homo sapiens) (UniProt P37231); test: Agonist activity at PPARgamma (unknown origin) assessed as receptor transactivation after 24 hrs by TK-PPRE-Luc expressing cells based luciferase reporter gene assay relative to pioglitazone; in short: as §1
T3 sequence (whole entry): T2 sequence (P37231 whole entry)

hERG (KCNH2) = hERG (KCNH2) (Homo sapiens, UniProt Q12809); test: Inhibition of human ERG at 10 uM
Chain of hERG (KCNH2) (Q12809 whole entry): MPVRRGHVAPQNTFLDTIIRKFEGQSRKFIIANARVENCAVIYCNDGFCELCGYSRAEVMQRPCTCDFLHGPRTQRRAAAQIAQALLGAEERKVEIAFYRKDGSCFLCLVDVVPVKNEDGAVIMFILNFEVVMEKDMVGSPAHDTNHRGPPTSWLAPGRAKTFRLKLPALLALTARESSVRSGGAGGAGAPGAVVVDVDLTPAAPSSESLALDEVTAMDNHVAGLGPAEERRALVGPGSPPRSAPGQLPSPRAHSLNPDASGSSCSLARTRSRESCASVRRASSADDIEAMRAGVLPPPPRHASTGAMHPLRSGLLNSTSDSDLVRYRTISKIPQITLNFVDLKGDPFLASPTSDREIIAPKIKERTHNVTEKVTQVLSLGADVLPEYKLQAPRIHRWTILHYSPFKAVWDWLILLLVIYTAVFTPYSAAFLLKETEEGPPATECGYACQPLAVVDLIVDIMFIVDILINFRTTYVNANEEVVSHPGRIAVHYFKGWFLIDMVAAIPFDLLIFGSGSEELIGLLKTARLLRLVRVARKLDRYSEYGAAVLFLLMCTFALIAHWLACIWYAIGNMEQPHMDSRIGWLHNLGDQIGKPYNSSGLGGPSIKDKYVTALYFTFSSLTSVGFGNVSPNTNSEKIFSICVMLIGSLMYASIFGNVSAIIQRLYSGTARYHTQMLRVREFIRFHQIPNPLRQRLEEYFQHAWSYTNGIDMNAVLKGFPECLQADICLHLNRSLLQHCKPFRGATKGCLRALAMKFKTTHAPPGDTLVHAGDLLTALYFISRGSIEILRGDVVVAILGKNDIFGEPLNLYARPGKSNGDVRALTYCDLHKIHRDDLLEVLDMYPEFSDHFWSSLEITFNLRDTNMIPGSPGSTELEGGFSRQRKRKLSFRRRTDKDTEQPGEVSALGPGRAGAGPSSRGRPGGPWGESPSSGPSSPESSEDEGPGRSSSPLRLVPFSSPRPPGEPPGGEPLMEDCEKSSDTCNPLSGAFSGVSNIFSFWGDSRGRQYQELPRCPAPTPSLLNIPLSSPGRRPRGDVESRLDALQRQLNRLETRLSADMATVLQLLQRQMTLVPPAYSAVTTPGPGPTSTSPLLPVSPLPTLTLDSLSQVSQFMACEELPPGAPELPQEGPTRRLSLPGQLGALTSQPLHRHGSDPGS
In short: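 hERG: % inhibition measured at 10 µM.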

[8] = Stability in mouse liver microsomes assessed as parent compound remaining at 30 mins; assay type: ADME, Microsome; details: read-out: Stability
In short: (§2)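 Compound incubated with liver microsomes (mouse, rat, dog, human) for 30 min; stability expressed as % of parent concentration remaining.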

[9] = Stability in rat liver microsomes assessed as parent compound remaining at 30 mins; assay type: ADME, Microsome; details: read-out: Stability; in short: as §2
[10] = Stability in dog liver microsomes assessed as parent compound remaining at 30 mins; assay type: ADME, Canis lupus familiaris, Microsome; details: read-out: Stability; in short: as §2
[11] = Stability in human liver microsomes assessed as parent compound remaining at 30 mins; assay type: ADME, Microsome; details: read-out: Stability; in short: as §2
CYP1A2 = biological target: T4, CYP1A2 (Homo sapiens, UniProt P05177); test: Inhibition of CYP1A2 (unknown origin) assessed as enzyme remaining activity at 10 uM; assay type: ADME; details: read-out: INH
T4 sequence (P05177 whole entry): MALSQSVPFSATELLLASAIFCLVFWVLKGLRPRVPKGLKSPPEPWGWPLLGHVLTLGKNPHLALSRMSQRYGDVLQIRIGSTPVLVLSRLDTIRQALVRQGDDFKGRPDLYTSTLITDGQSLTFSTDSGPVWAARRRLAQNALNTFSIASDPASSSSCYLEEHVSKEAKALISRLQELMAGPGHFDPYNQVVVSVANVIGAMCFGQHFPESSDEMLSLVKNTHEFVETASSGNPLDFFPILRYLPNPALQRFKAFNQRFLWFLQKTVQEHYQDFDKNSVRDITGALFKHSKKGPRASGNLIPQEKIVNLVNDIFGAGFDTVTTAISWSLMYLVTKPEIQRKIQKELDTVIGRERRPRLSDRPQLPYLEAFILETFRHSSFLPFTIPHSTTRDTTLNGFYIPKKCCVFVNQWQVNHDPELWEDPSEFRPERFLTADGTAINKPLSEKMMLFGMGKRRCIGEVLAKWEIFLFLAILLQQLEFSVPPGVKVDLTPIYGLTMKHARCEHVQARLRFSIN
In short: (§3)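 CYP isoforms 1A2, 2C9, 2C19, 2D6, 3A4: % remaining enzyme activity in presence of 10 uM compound.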

CYP2C9 = CYP2C9 (Homo sapiens, UniProt P11712); test: Inhibition of CYP2C9 (unknown origin) assessed as enzyme remaining activity at 10 uM; assay type: ADME; details: read-out: INH; in short: as §3
Chain of CYP2C9 (P11712 whole entry): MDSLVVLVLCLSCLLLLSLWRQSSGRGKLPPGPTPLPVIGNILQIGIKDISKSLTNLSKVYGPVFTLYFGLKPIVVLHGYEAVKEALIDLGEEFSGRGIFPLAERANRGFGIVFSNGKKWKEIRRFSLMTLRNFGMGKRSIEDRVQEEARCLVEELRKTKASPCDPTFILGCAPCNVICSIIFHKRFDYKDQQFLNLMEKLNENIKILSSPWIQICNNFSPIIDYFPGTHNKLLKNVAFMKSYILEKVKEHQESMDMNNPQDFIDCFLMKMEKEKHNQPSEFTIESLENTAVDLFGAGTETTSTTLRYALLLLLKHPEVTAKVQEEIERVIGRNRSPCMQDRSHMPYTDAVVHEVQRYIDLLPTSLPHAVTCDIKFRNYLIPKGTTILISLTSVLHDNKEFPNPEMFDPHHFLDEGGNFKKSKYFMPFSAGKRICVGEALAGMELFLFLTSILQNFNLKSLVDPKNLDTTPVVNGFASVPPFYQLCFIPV

CYP2C19 = CYP2C19 (Homo sapiens, UniProt P33261); test: Inhibition of CYP2C19 (unknown origin) assessed as percentage remaining activity at 10 uM; assay type: ADME; details: read-out: INH; in short: as §3
Chain of CYP2C19 (P33261 whole entry): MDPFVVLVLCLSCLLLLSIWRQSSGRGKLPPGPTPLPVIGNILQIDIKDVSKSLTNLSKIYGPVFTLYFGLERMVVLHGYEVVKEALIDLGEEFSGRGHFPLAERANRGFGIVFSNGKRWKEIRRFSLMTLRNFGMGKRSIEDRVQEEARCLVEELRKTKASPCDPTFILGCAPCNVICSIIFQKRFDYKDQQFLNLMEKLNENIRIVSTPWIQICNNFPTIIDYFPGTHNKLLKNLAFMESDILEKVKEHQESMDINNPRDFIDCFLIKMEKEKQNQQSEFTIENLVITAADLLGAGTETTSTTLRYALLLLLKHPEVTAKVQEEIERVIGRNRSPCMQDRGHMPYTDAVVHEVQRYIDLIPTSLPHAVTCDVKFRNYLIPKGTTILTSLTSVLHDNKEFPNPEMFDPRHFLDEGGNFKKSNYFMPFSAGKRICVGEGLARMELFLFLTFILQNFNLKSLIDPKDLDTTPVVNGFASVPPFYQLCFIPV

CYP2D6 = CYP2D6 (Homo sapiens, UniProt P10635); test: Inhibition of CYP2D6 (unknown origin) assessed as percentage remaining activity at 10 uM; assay type: ADME; details: read-out: INH; in short: as §3
Chain of CYP2D6 (P10635 whole entry): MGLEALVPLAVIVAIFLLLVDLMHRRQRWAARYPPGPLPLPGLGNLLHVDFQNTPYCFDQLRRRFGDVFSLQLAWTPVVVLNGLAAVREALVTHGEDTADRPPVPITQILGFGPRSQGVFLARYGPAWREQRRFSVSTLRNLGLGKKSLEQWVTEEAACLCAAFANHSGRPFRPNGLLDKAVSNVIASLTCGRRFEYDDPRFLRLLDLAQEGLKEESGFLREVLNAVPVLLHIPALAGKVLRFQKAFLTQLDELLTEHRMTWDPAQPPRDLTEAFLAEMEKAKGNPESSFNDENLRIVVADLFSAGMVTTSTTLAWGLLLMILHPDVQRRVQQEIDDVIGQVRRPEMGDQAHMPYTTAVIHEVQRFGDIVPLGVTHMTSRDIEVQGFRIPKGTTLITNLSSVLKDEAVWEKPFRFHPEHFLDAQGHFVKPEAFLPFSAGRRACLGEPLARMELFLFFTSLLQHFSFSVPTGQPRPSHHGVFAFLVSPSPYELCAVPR

CYP3A4 = CYP3A4 (Homo sapiens, UniProt P08684); test: Inhibition of CYP3A4 (unknown origin) assessed as percentage remaining activity at 10 uM; assay type: ADME; details: read-out: INH; in short: as §3
Chain of CYP3A4 (P08684 whole entry): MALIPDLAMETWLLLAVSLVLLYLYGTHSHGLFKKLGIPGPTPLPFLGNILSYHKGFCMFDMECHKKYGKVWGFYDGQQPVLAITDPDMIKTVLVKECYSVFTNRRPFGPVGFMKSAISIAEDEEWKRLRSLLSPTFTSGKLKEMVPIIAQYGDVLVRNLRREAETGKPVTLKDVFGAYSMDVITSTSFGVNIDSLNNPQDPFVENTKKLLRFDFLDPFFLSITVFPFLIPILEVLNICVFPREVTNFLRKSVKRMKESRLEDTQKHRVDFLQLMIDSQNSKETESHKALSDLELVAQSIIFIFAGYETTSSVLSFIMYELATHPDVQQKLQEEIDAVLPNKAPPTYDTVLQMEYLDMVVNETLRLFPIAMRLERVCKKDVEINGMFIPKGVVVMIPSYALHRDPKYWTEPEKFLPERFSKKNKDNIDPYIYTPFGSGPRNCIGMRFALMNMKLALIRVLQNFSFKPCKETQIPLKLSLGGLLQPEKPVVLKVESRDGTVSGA

[12] = Half life in mouse at 10 mg/kg, po; assay type: ADME, organism-based; details: in vivo
[13] = Tmax in mouse at 10 mg/kg, po; assay type: ADME, organism-based; details: in vivo
[14] = Cmax in mouse at 10 mg/kg, po; assay type: ADME, organism-based; design: dose 10 mg/kg, route oral; details: in vivo
[15] = AUClast in mouse at 10 mg/kg, po; assay type: ADME, organism-based; design: dose 10 mg/kg, route oral, time 0 - last; details: in vivo

Work on `CCCCc1nc(C)c(Cc2noc(-c3ccccc3F)n2)c(=O)n1Cc1ccc(-c2ccccc2-c2noc(=O)[nH]2)cc1` yielded a %max [1] of 150%.
In the case of `CCc1ccc(CCOc2ccc(CC3SC(=O)NC3=O)cc2)nc1` (stereo not drawn) [PIOGLITAZONE], the Activity (Mus musculus [2]) is reported as “Active”, the Activity (Mus musculus [3]) is reported as “inactive” and the Activity (Mus musculus [4]) is reported as “Active”. The Activity [5] was “Toxic”.
In the case of `CCCCc1nc(C(C)C)c(Cc2nc(C)ns2)c(=O)n1Cc1ccc(-c2ccccc2-c2noc(=O)[nH]2)cc1`, the %max [1] is reported as 79%.
Compound `CCCCc1nc(C(C)C)c(Cc2nnc(-c3ccc(OC)cc3)o2)c(=O)n1Cc1ccc(-c2ccccc2-c2noc(=O)[nH]2)cc1` has a %max [1] of 73%.
Compound `CCCCc1nc(C)c(Cc2nc(Cc3cc(F)cc(F)c3)no2)c(=O)n1Cc1ccc(-c2ccccc2-c2noc(=O)[nH]2)cc1` has an EC50 [6] of 1380 nM and a %max [7] of 72%.
Compound `CCCCc1nc(C)c(Cc2nnc(-c3ccc(F)cc3)[nH]2)c(=O)n1Cc1ccc(-c2ccccc2-c2noc(=O)[nH]2)cc1` has a %max [1] of 71%.
With `CCCCc1nc(C(C)C)c(Cc2nc(C3CC3)no2)c(=O)n1Cc1ccc(-c2ccccc2-c2noc(=O)[nH]2)cc1` the EC50 [6] was 2550 nM and the %max [7] was 102%.
`CCCCc1nc(C)c(Cc2nc(C)no2)c(=O)n1Cc1ccc(-c2ccccc2-c2noc(=O)[nH]2)cc1` showed a %max [1] of 136%.
Compound `CCCCc1nc(C)c(Cc2nnc(C)s2)c(=O)n1Cc1ccc(-c2ccccc2-c2noc(=O)[nH]2)cc1` has a %max [1] of 71%.
`CCCCc1nc(C)c(Cc2noc(C(C)C)n2)c(=O)n1Cc1ccc(-c2ccccc2-c2noc(=O)[nH]2)cc1` gave a %max [1] of 233%.
`CCCCc1nc(C)c(Cc2nc(Cc3ccccc3)no2)c(=O)n1Cc1ccc(-c2ccccc2-c2noc(=O)[nH]2)cc1` gave an EC50 [6] of 1750 nM and a %max [7] of 105%.
Work on `CCCCc1nc(C)c(Cc2nc(Cc3cccc(F)c3)no2)c(=O)n1Cc1ccc(-c2ccccc2-c2noc(=O)[nH]2)cc1` yielded an EC50 [6] of 1390 nM and a %max [7] of 82%.
`CCCCc1nc(C)c(Cc2nc(C)ns2)c(=O)n1Cc1ccc(-c2ccccc2-c2noc(=O)[nH]2)cc1` gave a %max [1] of 93%.
Compound `CCCCc1nc(C)c(Cc2nc(C)n[nH]2)c(=O)n1Cc1ccc(-c2ccccc2-c2noc(=O)[nH]2)cc1` has a %max [1] of 61%.
With `CCCCc1nc(C(C)C)c(Cc2nc(Cc3ccc(F)cc3)no2)c(=O)n1Cc1ccc(-c2ccccc2-c2noc(=O)[nH]2)cc1` the EC50 [6] was 1480 nM and the %max [7] was 80%.
For `CCCCc1nc(C)c(Cc2nc(Cc3ccc(F)cc3)no2)c(=O)n1Cc1ccc(-c2ccccc2-c2noc(=O)[nH]2)cc1`, the EC50 [6] was 2410 nM and the %max [7] was 81%.
With `CCCCc1nc(C)c(Cc2nc(CCOC)no2)c(=O)n1Cc1ccc(-c2ccccc2-c2noc(=O)[nH]2)cc1` the EC50 [6] was 4210 nM and the %max [7] was 68%.
Compound `CCCCc1nc(C(C)C)c(Cc2nc(Cc3ccccc3)no2)c(=O)n1Cc1ccc(-c2ccccc2-c2noc(=O)[nH]2)cc1` has an EC50 [6] of 1140 nM and a %max [7] of 92%.
For `CCCCc1nc(C)c(Cc2nc(C3CC3)no2)c(=O)n1Cc1ccc(-c2ccccc2-c2noc(=O)[nH]2)cc1`, the EC50 [6] was 4250 nM and the %max [7] was 89%.
For `CCCCc1nc(C)c(Cc2nc(COC)no2)c(=O)n1Cc1ccc(-c2ccccc2-c2noc(=O)[nH]2)cc1`, the EC50 [6] was 3390 nM and the %max [7] was 60%.
`CCCCc1nc(C(C)C)c(Cc2nnc(C)s2)c(=O)n1Cc1ccc(-c2ccccc2-c2noc(=O)[nH]2)cc1` gave a %max [1] of 79%.
For `CCCCc1nc(C(C)C)c(Cc2nc(C)no2)c(=O)n1Cc1ccc(-c2ccccc2-c2noc(=O)[nH]2)cc1`, the %max [1] was 207%, the EC50 [6] was 1050 nM and the %max [7] was 93%.
With `CCCCc1nc(C(C)C)c(Cc2nnc(C)o2)c(=O)n1Cc1ccc(-c2ccccc2-c2noc(=O)[nH]2)cc1` the %max [1] was 80%.
`CCCCc1nc(C)c(Cc2nc(C(C)C)no2)c(=O)n1Cc1ccc(-c2ccccc2-c2noc(=O)[nH]2)cc1` gave an EC50 [6] of 1320 nM and a %max [7] of 101%.
With `CCCCc1nc(C(C)C)c(Cc2nc(C(C)(C)C)no2)c(=O)n1Cc1ccc(-c2ccccc2-c2noc(=O)[nH]2)cc1` the EC50 [6] was 590 nM, the %max [7] was 123% and the inhibition at 10 µM (hERG (KCNH2)) was 16%. For the same compound, the remaining at 0.5 h [8] was 24%, the remaining at 0.5 h [9] was 13% and the remaining at 0.5 h [10] was 13%. The remaining at 0.5 h [11] was 12%, the activity at 10 µM (CYP1A2) was 92% and the activity at 10 µM (CYP2C9) was 33%. It also gave an activity at 10 µM (CYP2C19) of 78%, an activity at 10 µM (CYP2D6) of 89% and an activity at 10 µM (CYP3A4) of 50%. It also gave a half-life [12] of 49.2 min, a Tmax [13] of 19.8 min and a Cmax [14] of 547 ng/mL. It also gave an AUC(0-t) [15] of 581 ng·h/mL.
`CCCCc1nc(C(C)C)c(Cc2nnc(C(C)(C)C)s2)c(=O)n1Cc1ccc(-c2ccccc2-c2noc(=O)[nH]2)cc1` showed a %max [1] of 180%.
`CCCCc1nc(C)c(Cc2noc(C(C)(C)C)n2)c(=O)n1Cc1ccc(-c2ccccc2-c2noc(=O)[nH]2)cc1` showed a %max [1] of 258%.

Reference: ChEMBL document CHEMBL4433251, “Discovery of BR102375, a new class of non-TZD PPARγ full agonist for the treatment of type 2 diabetes” (Bioorg Med Chem Lett, 2019)
